In the library only some 1.6% were active in any assay of this set; here they are far more common.
PKD1 kinase inh – inhibitors of human PKD1 kinase, biochemical, fluorescence polarization | inhibition, % (test concentration not listed) | actives 0.056% (n = 200,000) | Serine/threonine-protein kinase D1 (Homo sapiens), Q15139 | PKD1 kinase fluorescence polarization assay
RBBP9 inhibitor – human RBBP9 inhibitors, primary screen, biochemical, fluorescence polarization, FP-Rh probe, HTS. inhibition, % at 7.94 µM. Serine hydrolase RBBP9 (Homo sapiens), O75884. AID 1515, 2009. recombinant RBBP9. actives 0.2% (n = 220,000);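 active = inhibition above the campaign mean of all tested compounds plus 3 SD, cut at about 14% in these data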;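 also: plate controls were DMSO wells with RBBP9 for no effect and wells lacking RBBP9 protein for full effect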
Target sequence (O75884 whole entry, looked up): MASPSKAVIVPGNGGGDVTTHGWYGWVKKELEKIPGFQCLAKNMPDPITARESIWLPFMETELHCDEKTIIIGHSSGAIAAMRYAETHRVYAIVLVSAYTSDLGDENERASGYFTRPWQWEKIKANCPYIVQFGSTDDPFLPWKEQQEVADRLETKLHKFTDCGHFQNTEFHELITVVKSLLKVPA
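Material: RBBP9 protein. Amount: RBBP9 at 2.5 µM in dispensed solution, before mixing. Schedule: 30 min then 45 min, 25 °C. Medium: Tris buffer pH 8.0, NaCl, Pluronic. Measured by: fluorescence polarization. Measure: percent inhibition from mP, scaled between DMSO and no-protein wells. Replication: one well per compound.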
EBV gp42 inh – Epstein-Barr virus gp42 inhibitors, primary screen, biochemical, uHTS, fluorescence polarization; Fluorescence polarization binding assay, mP read-out; inhibition, % (tested at 21.74 µM); actives 0.42% (n = 220,000); AID 1085, 2008
Target sequence (Q1HVG2 whole entry, looked up): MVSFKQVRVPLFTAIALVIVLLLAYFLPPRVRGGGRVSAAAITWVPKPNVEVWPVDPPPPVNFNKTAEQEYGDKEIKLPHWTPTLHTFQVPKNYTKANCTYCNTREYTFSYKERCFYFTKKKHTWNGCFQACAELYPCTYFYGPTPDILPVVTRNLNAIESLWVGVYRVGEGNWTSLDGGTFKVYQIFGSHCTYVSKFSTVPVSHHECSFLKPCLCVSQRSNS
14-3-3 Bad inh – inhibitors of 14-3-3 zeta/Bad binding, primary screen, biochemical, TR-FRET, bovine 14-3-3 zeta. TR-FRET 14-3-3zeta/Dy647-pBad peptide displacement, 1 h. AID 781, 2007. inhibition, % at 21.7 µM. 14-3-3 protein zeta/delta (Bos taurus), P63103. actives 0.71% (n = 220,000);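 active = inhibition above about 70%, limit read from the data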;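 also: 0% = full 14-3-3 plus peptide FRET controls and 100% = background without 14-3-3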
eIF4E 4G PPI – eIF4E–eIF4G protein interaction inhibitors, primary screen, biochemical, uHTS, TR-FRET, eIF4GI fragment; TR-FRET eIF4E-eIF4GI(517-606) binding, 2 h; Eukaryotic translation initiation factor 4E (Mus musculus) + Eukaryotic translation …; actives 0.37% (n = 220,000); AID 782, 2007; inhibition, % at 21.7 µM;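 active = inhibition above about 30%, limit read from the data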;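 also: 0% = full FRET control wells and 100% = background wells lacking eIF4GI fragment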
Starred values were filed as active, the others as inactive; x = no result given; [ ] = dose if it differs, or a comment. Rule as the data show it, unless noted: active = inhibition above about 50%; inactive = the rest.

SMILES	PKD1 kinase inh	RBBP9 inhibitor	EBV gp42 inh	14-3-3 Bad inh	eIF4E 4G PPI
CCN(CC)c1nc2ccccc2nc1C(C#N)C(=O)NCCCOC (stereo unspecified)	1	1	4	9	6
COc1cccc(NC(=O)C(NCC(C)(C)CN(C)C)c2ccccc2)c1 (stereo unspecified)	-6	-5	-11	70*	7
COc1ccc2c3c(cccc13)C(=O)N(O)C2=O	2	-8	75*	-24	-1
CCOC(=O)NNC(=O)NCCCCCCNC(=O)NNC(=O)OCC	x	5	-8	-5	-2
Cn1c(SCC(=O)Nc2ccc3nc(SCC(=O)N4CCCC4)sc3c2)nnc1-c1ccc(N)cc1	3	-9	88*	-2	0
NC(=O)NC(=O)COC(=O)c1cccc(NS(=O)(=O)/C=C/c2ccccc2)c1	1	-15	3	0	34*
COC(=O)c1sc(NC(=O)/C=C/c2ccc(C)o2)nc1C	-16	-5	-19	-4	0
Cc1nc2ccccc2n2c(O)c(CC(=O)O)cc12	7	-6	129*	-2	2
CCCc1nnc(SCC(=O)N2CCCC2)n1Cc1ccco1	-5	5	-7	-14	2
COCCCNC(=O)CSc1ccsc1[N+](=O)[O-]	-7	0	-18	-4	0
Cc1ccc2c(c1)N(C(C)C(=O)NCc1ccc3c(c1)OCO3)C(=O)CO2 (stereo unspecified)	x	11	-5	5	-2
COc1cc(CNC2CCCC2)cc(Cl)c1OCc1ccccc1F	3	-9	4	-8	10
CCn1c(=N)c(S(=O)(=O)c2ccc(C)cc2)cc2c(=O)n3ccccc3nc21	3	-9	-10	-1	1
NC(=O)CC(NC(=O)c1ccccc1)c1ccc(NCCc2cccc(F)c2)c([N+](=O)[O-])c1 (stereo unspecified)	x	x	-22	3	96*
COc1ccc(Cc2nnc(NC(=O)Cc3cccs3)s2)cc1OC	-6	-10	68*	63	37*
COc1ccc(NC(=S)N/N=C/c2cccn2Cc2ccc(F)cc2)cc1	2	-2	5	-7	2
COc1cc(C(=O)NNC(=O)C2CC=CCC2C(=O)O)cc(OC)c1OC (stereo unspecified)	4	-5	-7	1	30*[fluorescence artefact?]
CCOC(=O)N1CCC(Nc2nc3ccccc3nc2NS(=O)(=O)c2ccc(Cl)cc2)CC1	3	0	54*	28	5
CC1CCN(c2c(NCC3CCC(C(=O)NCCCc4ccccc4)CC3)c(=O)c2=O)CC1 (stereo unspecified)	x	5	-19	-5	-1
O=C(/C=C/c1ccc(O)cc1)c1ccc(O)cc1O	-5	-6	10	-1	0
O=[N+]([O-])c1ccccc1S(=O)(=O)n1nnc2ccccc21	-2	2	-18	1	2
COC(=O)c1c(=O)n(O)c2ccc(OC)cc2[n+]1[O-]	-3	0	98*	9	1
CCOc1ccc(-c2csc(NC(=O)CSC3=NC(=O)CN3C(C)=O)n2)c2ccccc12	10	-7	130*	-4	5
Cc1c(NC(=O)c2cc(CC(C)C)on2)c(=O)n(-c2ccccc2)n1C	-6	-3	-17	15	34*[fluorescence artefact?]
CCC(C)NC(=O)C(Sc1ccccc1)c1ccccc1 (stereo unspecified)	-9	-7	-9	-4	-1
SMILES	PKD1 kinase inh	RBBP9 inhibitor	EBV gp42 inh	14-3-3 Bad inh	eIF4E 4G PPI
CCN1CCN(c2nc3ccccc3nc2C(C#N)S(=O)(=O)c2ccc(C)cc2)CC1 (stereo unspecified)	-1	-7	-21	-6	2
C#CCOCCOCCOCCNc1nc(N2CCN(C(=O)[C@H](Cc3cc4ccccc4[nH]3)n3cc([C@@H](N)C(C)CC)nn3)CC2)nc(N2CCN(C(=O)[C@H](Cc3cc4ccccc4[nH]3)n3cc([C@@H](N)CC(C)C)nn3)CC2)n1 (stereo partly specified)	-1	-3	-10	33	0
CCCNC(=S)NCCN1CCCCC1	-13	-8	-1	73*	10
CC1CN(c2ccc(Oc3ccccc3)cc2)c2nc3c(c(=O)n(CC(N)=O)c(=O)n3C)n2C1 (stereo unspecified)	x	x	-8	0	95*
CC(C)CC(NC(=O)c1ccc(Cl)cc1)C(=O)O (stereo unspecified)	-9	2	-6	-26	-6
CCN(CC)c1ccc2cc(S(=O)(=O)c3ccc(C)cc3)c(=O)oc2c1	5	-5	142*	2	9
CC(C)(CO)NCC(O)Cn1cc(C=O)c2ccccc21 (stereo unspecified)	4	-6	1	100*	1
O=C(NC(=S)Nn1cnc2c(cnn2-c2ccccc2)c1=O)c1ccccc1	3	-12	0	-11	3
Clc1ccc(N=c2ssnc2Cl)nc1	-4	1	-20	11	9
COc1ccc(NC(C)=O)cc1NC(=O)CSc1nnc(-c2ccc(F)cc2)n1N	-6	-1	-14	12	-4
Cc1ccc(SCc2cc(=O)[nH]c(/N=C(\N)Nc3ccc(C)c(C)c3)n2)cc1	9	-8	1	-7	49*[fluorescence artefact?]
Nc1c(O)ccc2c1C(=O)c1ccccc1C2=O	47	2	146*	-52	-6
CCOc1ncccc1C(=O)N1CCN(c2cc(Cl)ccc2C)CC1	-4	-10	-10	-10	-1
CN1N=C2c3ccccc3CCC2C1c1ccc(Cl)cc1 (stereo unspecified)	x	-8	-9	2	2
Cc1cc([N+](=O)[O-])c(C)cc1-c1ccc(/C=N/NC(=O)Cn2nnnc2N)o1	-5	-10	11	88*	22
Clc1ccc(Cl)c(-c2nn3c(COc4ccccc4)nnc3s2)c1	2	-8	-20	7	34*[fluorescence artefact?]
S=C(NCCCN1CCOCC1)NC1CC1	1	-7	3	0	-2
COc1ccc(CCNc2ncnc3c2oc2ccccc23)cc1OC	0	-3	-22	85*	0
COc1ccc(-n2c(=O)c3c4c(sc3n3c(=S)[nH]nc23)CCC4)cc1	x	-7	-6	-7	23
CCCCNC(=O)c1ccc(S(=O)(=O)c2ccc(Cl)cc2)c(NC(C)=O)c1	-6	-3	2	72*	4
O=C(Nc1ccc(-n2cnnn2)cc1)C1CCC1	-6	1	89*	x	x
C[n+]1cccc2ccc3c(c21)OC(N)=C(C#N)C3c1ccccc1 (stereo unspecified)	x	3	-48	0	94*

Screening results from PubChem.
